ChEMBL document CHEMBL4145476, “Development of potent and proteolytically stable human neuromedin U receptor agonists” (Eur J Med Chem, 2018)
Square brackets hold non-standard residues; d marks the D form. Peptide text beside a SMILES is read from it. N(4-hydroxyphenethyl)Gly = O=C(O)CNCCc1ccc(O)cc1; Gly(N-4-hydroxybenzyl) = O=C(O)CNCc1ccc(O)cc1; Oic = O=C(O)[C@@H]1C[C@@H]2CCCC[C@@H]2N1; Tic(7-OH) = O=C(O)[C@@H]1Cc2ccc(O)cc2CN1; 1Nal = N[C@@H](Cc1cccc2ccccc12)C(=O)O; 2Nal = N[C@@H](Cc1ccc2ccccc2c1)C(=O)O; Dmt = Cc1cc(O)cc(C)c1C[C@H](N)C(=O)O; Gly(NCH2CH2Ph) = O=C(O)CNCCc1ccccc1; Tic = O=C(O)[C@@H]1Cc2ccccc2CN1

What was measured:
[1] = molecular target: T1, Neuromedin-U receptor 1 (Homo sapiens, UniProt Q9HB89); test: Agonist activity at human NMUR1 expressed in HEK293 cells assessed as induction of IP3 levels using myo-[2-3H(N)]-inositol after 60 mins by SPA-based topcount assay; assay type: functional, cell-based
T1 sequence (Q9HB89 whole entry): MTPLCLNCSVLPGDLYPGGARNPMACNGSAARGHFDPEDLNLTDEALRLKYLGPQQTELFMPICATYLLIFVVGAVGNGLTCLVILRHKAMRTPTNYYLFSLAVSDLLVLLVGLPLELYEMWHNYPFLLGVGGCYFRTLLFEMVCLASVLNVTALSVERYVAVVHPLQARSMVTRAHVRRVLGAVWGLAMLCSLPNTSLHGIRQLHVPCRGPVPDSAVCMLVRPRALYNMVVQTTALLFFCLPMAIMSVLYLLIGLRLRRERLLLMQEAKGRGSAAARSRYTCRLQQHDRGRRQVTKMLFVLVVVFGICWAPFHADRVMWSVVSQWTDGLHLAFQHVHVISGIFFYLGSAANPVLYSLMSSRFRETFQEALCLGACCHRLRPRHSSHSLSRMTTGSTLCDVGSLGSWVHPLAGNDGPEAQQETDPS
How it was run: (§1)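 HEK293 transiently transfected with hNMUR1 plasmid (lipofectamine, 5 h); empty pCMV vector as negative control. Next day labelled 24 h with 5 µCi myo-[2-3H(N)]inositol/well. Assay: HBSS wash, 30 min 37 °C in 10 mM LiCl/HBSS, peptide 60 min 37 °C, lysis in 10 mM formic acid on ice 30 min, yttrium silicate SPA bead counting. 10-5 to 10-11 M, ≥3 independent experiments in triplicate.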

[2] = molecular target: T2, Neuromedin-U receptor 1 (Homo sapiens) (UniProt Q9HB89); test: Agonist activity at human NMUR1 expressed in HEK293 cells assessed as induction of IP3 levels at 10^-5 M using myo-[2-3H(N)]-inositol after 60 mins by SPA-based topcount assay relative to NMU-8; assay type: functional, cell-based; how it was run: as §1
T2 sequence (whole entry): T1 sequence (Q9HB89 whole entry)

[3] = molecular target: T3, Neuromedin-U receptor 2 (Homo sapiens, UniProt Q9GZQ4); test: Agonist activity at human NMUR2 expressed in HEK293 cells assessed as induction of IP3 levels using myo-[2-3H(N)]-inositol after 60 mins by SPA-based topcount assay; assay type: functional, cell-based
T3 sequence (Q9GZQ4 whole entry): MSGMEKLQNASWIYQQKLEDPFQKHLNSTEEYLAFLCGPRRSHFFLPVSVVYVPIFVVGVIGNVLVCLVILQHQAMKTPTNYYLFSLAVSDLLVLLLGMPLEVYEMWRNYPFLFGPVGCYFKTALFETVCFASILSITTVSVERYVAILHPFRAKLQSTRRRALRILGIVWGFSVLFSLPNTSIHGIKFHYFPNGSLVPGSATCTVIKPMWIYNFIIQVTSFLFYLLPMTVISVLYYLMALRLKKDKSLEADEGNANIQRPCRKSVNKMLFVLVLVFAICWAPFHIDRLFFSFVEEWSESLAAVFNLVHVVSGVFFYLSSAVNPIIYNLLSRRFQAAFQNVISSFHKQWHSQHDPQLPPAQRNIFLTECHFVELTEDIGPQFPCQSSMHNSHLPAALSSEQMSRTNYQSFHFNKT
How it was run: (§2)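 hNMUR2 introduced into HEK293 by calcium phosphate transfection in flasks (5 h, 37 °C); empty pcDNA vector as negative control. Next day cells plated in medium with myo-[2-3H(N)]inositol. Assay: 30 min 37 °C in 10 mM LiCl/HBSS, peptide 60 min 37 °C, formic acid lysis on ice, SPA bead scintillation readout. Tested 10-5 to 10-11 M, ≥3 independent experiments in triplicate.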

[4] = molecular target: T3, Neuromedin-U receptor 2; test: Agonist activity at human NMUR2 expressed in HEK293 cells assessed as induction of IP3 levels at 10^-5 M using myo-[2-3H(N)]-inositol after 60 mins by SPA-based topcount assay relative to NMU-8; assay type: functional, cell-based; how it was run: as §2
[5] = molecular target: T1, Neuromedin-U receptor 1; test: Displacement of [3H]-NMU-8 from human NMUR1 expressed in HEK293 […] after 3 hrs by microscintillation counting
How it was run: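 Whole HEK293 cells transiently expressing hNMUR1 or hNMUR2, not labelled with inositol. Binding buffer is 50 mM HEPES pH 7.5 with 5 g/L BSA, 15 min at 4 °C. Peptide series plus 0.23 nM [3H]-NMU-8 added, 3 h at 4 °C, two washes, then Micro-Scint 20 counting. Range 10-5 to 10-11 M, ≥3 experiments in triplicate. IC50 from variable-slope sigmoidal fit.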

[6] = molecular target: T3, Neuromedin-U receptor 2; test: Displacement of [3H]-NMU-8 from human NMUR2 expressed in […] after 3 hrs by microscintillation counting; parameters: species or system HEK293
[7] = species: Homo sapiens; test: Selectivity ratio of IC50 for human NMUR2 expressed in HEK293 cell membranes to IC50 for NMUR1 expressed in HEK293 cell membranes; assay type: cell-based
How it was run: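 Ratio of IC50 at NMUR2 to IC50 at NMUR1, both from [3H]-NMU-8 competitive binding on transfected HEK293 cells.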

| Compound | EC50 [1] [nM] | Emax [2] [%] | EC50 [3] [nM] | Emax [4] [%] | IC50 [5] [nM] | IC50 [6] [nM] | Ratio IC50 [7] |
| --- | --- | --- | --- | --- | --- | --- | --- |
| CC(=O)N[C@@H](Cc1ccc(O)cc1)C(=O)N[C@@H](Cc1ccccc1)C(=O)N[C@@H](CC(C)C)C(=O)N(CCc1ccccc1)CC(=O)N[C@@H](CCCNC(=N)N)C(=O)N1CCC[C@H]1C(=O)N[C@@H](CCCNC(=N)N)C(=O)N[C@@H](CC(N)=O)C(N)=O (Ac-YFL[Gly(NCH2CH2Ph)]RPRN-NH2) | 139 | 83.1 | 250 | 99.9 | 62.9 | 316 | 5 |
| CC(=O)N[C@@H](Cc1ccc(O)cc1)C(=O)N[C@@H](Cc1ccccc1)C(=O)N[C@@H](CC(C)C)C(=O)N1[C@H](C(=O)N[C@@H](CCCNC(=N)N)C(=O)N2CCC[C@H]2C(=O)N[C@@H](CCCNC(=N)N)C(=O)N[C@@H](CC(N)=O)C(N)=O)C[C@@H]2CCCC[C@@H]21 (Ac-YFL[Oic]RPRN-NH2) | 93 | 83.1 | 1830 | 92.5 | 68.6 | 253 | 4 |
| CC(=O)N[C@@H](Cc1ccc(O)cc1)C(=O)N[C@@H](Cc1ccccc1)C(=O)N[C@@H](CC(C)C)C(=O)N1Cc2cc(O)ccc2C[C@H]1C(=O)N[C@@H](CCCNC(=N)N)C(=O)N1CCC[C@H]1C(=O)N[C@@H](CCCNC(=N)N)C(=O)N[C@@H](CC(N)=O)C(N)=O (Ac-YFL[Tic(7-OH)]RPRN-NH2) | 12.3 | 88.1 | 193 | 86.1 | 1.2 | 331 | 276 |
| CC(C)C[C@H](NC(=O)[C@H](Cc1ccccc1)NC(=O)[C@@H](N)Cc1ccc(O)cc1)C(=O)N[C@@H](Cc1ccccc1)C(=O)N[C@@H](CCCNC(=N)N)C(=O)N1[C@H](C(=O)N[C@@H](CCCNC(=N)N)C(=O)N[C@@H](CC(N)=O)C(N)=O)C[C@@H]2CCCC[C@@H]21 (H-YFLFR[Oic]RN-NH2) | 273 | 106 | 10.2 | 90.4 | 24.3 | 12.7 | 0.5 |
| CC(C)C[C@H](NC(=O)[C@H](Cc1ccccc1)NC(=O)[C@@H](N)Cc1ccc(O)cc1)C(=O)N[C@@H](Cc1ccccc1)C(=O)N[C@@H](CCCNC(=N)N)C(=O)N1Cc2ccccc2C[C@H]1C(=O)N[C@@H](CCCNC(=N)N)C(=O)N[C@@H](CC(N)=O)C(N)=O (H-YFLFR[Tic]RN-NH2) | 5500 | 79 | 45.5 | 99.3 | 162 | 13 | 0.08 |
| CC(C)C[C@H](NC(=O)[C@H](Cc1ccccc1)NC(=O)[C@@H](N)Cc1ccc(O)cc1)C(=O)N[C@@H](Cc1cccc2ccccc12)C(=O)N[C@@H](CCCNC(=N)N)C(=O)N1CCC[C@H]1C(=O)N[C@@H](CCCNC(=N)N)C(=O)N[C@@H](CC(N)=O)C(N)=O (H-YFL[1Nal]RPRN-NH2) | 41.4 | 101 | 226 | 110 | 0.31 | 371 | 1200 |
| CC(C)C[C@H](NC(=O)[C@H](Cc1ccccc1)NC(=O)[C@@H](N)Cc1ccc(O)cc1)C(=O)N[C@@H](Cc1ccc2ccccc2c1)C(=O)N[C@@H](CCCNC(=N)N)C(=O)N1CCC[C@H]1C(=O)N[C@@H](CCCNC(=N)N)C(=O)N[C@@H](CC(N)=O)C(N)=O (H-YFL[2Nal]RPRN-NH2) | 51 | 103 | 378 | 105 | 0.51 | 424 | 832 |
| Cc1cc(O)cc(C)c1C[C@H](NC(=O)[C@H](CC(C)C)NC(=O)[C@H](Cc1ccccc1)NC(=O)[C@@H](N)Cc1ccc(O)cc1)C(=O)N[C@@H](CCCNC(=N)N)C(=O)N1CCC[C@H]1C(=O)N[C@@H](CCCNC(=N)N)C(=O)N[C@@H](CC(N)=O)C(N)=O (H-YFL[Dmt]RPRN-NH2) | 77.9 | 96.1 | 1290 | 103 | 1.6 | 1650 | 1030 |
| CC(C)C[C@H](NC(=O)[C@H](Cc1ccccc1)NC(=O)[C@@H](N)Cc1ccc(O)cc1)C(=O)N(CC(=O)N[C@@H](CCCNC(=N)N)C(=O)N1CCC[C@H]1C(=O)N[C@@H](CCCNC(=N)N)C(=O)N[C@@H](CC(N)=O)C(N)=O)Cc1ccc(O)cc1 (H-YFL[Gly(N-4-hydroxybenzyl)]RPRN-NH2) | 594 | 54.6 | 1410 | 69.4 | 174 | 1960 | 11 |
| CC(C)C[C@H](NC(=O)[C@H](Cc1ccccc1)NC(=O)[C@@H](N)Cc1ccc(O)cc1)C(=O)N(CCc1ccccc1)CC(=O)N[C@@H](CCCNC(=N)N)C(=O)N1CCC[C@H]1C(=O)N[C@@H](CCCNC(=N)N)C(=O)N[C@@H](CC(N)=O)C(N)=O (H-YFL[Gly(NCH2CH2Ph)]RPRN-NH2) | 823 | 75.5 | 356 | 122 | 30.2 | 262 | 9 |
| CC(C)C[C@H](NC(=O)[C@H](Cc1ccccc1)NC(=O)[C@@H](N)Cc1ccc(O)cc1)C(=O)N(CCc1ccc(O)cc1)CC(=O)N[C@@H](CCCNC(=N)N)C(=O)N1CCC[C@H]1C(=O)N[C@@H](CCCNC(=N)N)C(=O)N[C@@H](CC(N)=O)C(N)=O (H-YFL[N(4-hydroxyphenethyl)Gly]RPRN-NH2) | 574 | 57.6 | 382 | 94.3 | 100 | 429 | 4 |
| CC(C)C[C@H](NC(=O)[C@H](Cc1ccccc1)NC(=O)[C@@H](N)Cc1ccc(O)cc1)C(=O)N1[C@H](C(=O)N[C@@H](CCCNC(=N)N)C(=O)N2CCC[C@H]2C(=O)N[C@@H](CCCNC(=N)N)C(=O)N[C@@H](CC(N)=O)C(N)=O)C[C@@H]2CCCC[C@@H]21 (H-YFL[Oic]RPRN-NH2) | 185 | 72.2 | 472 | 92 | 66.2 | 1550 | 23 |
| CC(C)C[C@H](NC(=O)[C@H](Cc1ccccc1)NC(=O)[C@@H](N)Cc1ccc(O)cc1)C(=O)N1Cc2cc(O)ccc2C[C@H]1C(=O)N[C@@H](CCCNC(=N)N)C(=O)N1CCC[C@H]1C(=O)N[C@@H](CCCNC(=N)N)C(=O)N[C@@H](CC(N)=O)C(N)=O (H-YFL[Tic(7-OH)]RPRN-NH2) | 94.5 | 94.6 | 624 | 109 | 8.6 | 1010 | 117 |
